How the values were obtained:
Format in all cases: functional
[1] = test system: Mycobacterium tuberculosis; experiment: Antitubercular activity against rifampin and isoniazid-resistant Mycobacterium tuberculosis TB-1678/05 after 24 hrs by BACTEC radiometric susceptibility assay; settings: TB-1678/05, 24 h
Summary of the method: (§1)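 BACTEC radiometric assay in 7H12 (12B) medium with 14C-palmitic acid as substrate; 14CO2 output read daily as Growth Index (GI) at 37 °C ± 1 °C. H37Rv inoculum grown in 12B vial to GI around 300. Compounds dissolved in DMSO. Control vial held 1:100 diluted bacterial suspension. Reading continued until control GI reached 30 or more. Daily change in GI compared with control to set susceptibility and MIC.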

[2] = test system: Mycobacterium tuberculosis; experiment: Antitubercular activity against isoniazid-resistant Mycobacterium tuberculosis 433 after 24 hrs by BACTEC radiometric susceptibility assay; settings: Mycobacterium tuberculosis, 433, 24 h; summary of the method: as §1
[3] = test system: Mycobacterium tuberculosis; experiment: Antitubercular activity against rifampin and isoniazid-resistant Mycobacterium tuberculosis 2643 after 24 hrs by BACTEC radiometric susceptibility assay; settings: Mycobacterium tuberculosis, 2643, 24 h; summary of the method: as §1
[4] = test system: Mycobacterium tuberculosis; experiment: Antitubercular activity against ethambutol-resistant Mycobacterium tuberculosis TB-2506/06 after 24 hrs by BACTEC radiometric susceptibility assay; settings: TB-2506/06, 24 h; summary of the method: as §1

Measured: MIC

CC(C)CCO[C@@H]1C=CC(=O)[C@@H](COC(=O)C(C)(C)C)O1
1.56 µg/mL: all assays above

Reference: ChEMBL document CHEMBL1782055, “2,3-dideoxy hex-2-enopyranosid-4-uloses as promising new anti-tubercular agents: design, synthesis, biological evaluation and SAR studies” (Eur J Med Chem, 2011)
